According to PMC5879004 (Heart rhythm, 2017):
“Also recorded” adds a separate entry of the source.

Tests used:
purified RyR2 = purified RyR2 (Ovis aries, UniProt A0ACI6RLQ3); assay: Single-channel recordings of purified RyR2 in planar lipid bilayers; type: biochemical, sheep
[1] = system: RyR2 macromolecular complex (sheep cardiac SR); assay: 3H-Ryanodine binding to cardiac SR vesicles
Summary of the method: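 Sheep cardiac SR vesicles (0.5mg/ml) incubated to equilibrium for 3hrs at 37°C in 20mM HEPES pH 7.4, 250mM KCl, 50µM CaCl2, 2nM 3H-ryanodine plus 13nM unlabeled ryanodine, ± test compound. Non-specific binding (200nM ryanodine, 4mM EGTA) subtracted. Quenched by rapid filtration. Ca2+-dependence run across free Ca2+ levels set with EGTA. Data as mean ± SEM.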

[2] = system: ventricular myocytes from R176Q mice; assay: Ca2+ spark frequency; type: cell-based, mouse
Summary of the method: (§1)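 Isolated mouse ventricular myocytes were loaded with Fluo-4-AM (2µM) and stimulated with 100nM isoproterenol to raise spontaneous sparks. Cells were exposed to vehicle or test compound for 2hrs, then sparks were imaged by confocal microscopy and spark frequency computed. For R176Q cells, a 0.5nM–5µM dose series was fitted sigmoidally for IC50 (n=6–10 cells per group, 3 mice).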

WT myocytes = assay: Ca2+ spark frequency; type: cell-based, mouse; settings: 500nM
Summary of the method: as §1

[3] = system: ventricular myocytes of WT mice; assay: Ca2+ transient amplitude induced by 1-Hz field stimulation, WT myocytes; type: cell-based, mouse; settings: 500nM, vehicle 2.6 ± 0.2
R176Q myocytes = assay: Ca2+ transient amplitude induced by 1-Hz field stimulation, R176Q myocytes; type: cell-based, mouse; settings: 500nM, vehicle 2.4 ± 0.1
R176Q mice [4] = assay: Inducible VT by extrastimuli pacing after epinephrine and caffeine; type: in vivo, mouse; settings: 2.5µg/kg i.p. 15 minutes prior to pacing, vehicle 8 of 11
Summary of the method: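 Adult (2–3-month) R176Q mice under 1.5% isoflurane in 95% O2 had surface ECG and intracardiac electrograms recorded. Epinephrine (2mg/kg) and caffeine (120mg/kg) were given i.p., then extrastimulus pacing tested VT inducibility, with or without i.p. test compound. Incidence was scored as mice with VT per group.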

R176Q mice [5] = assay: ECG parameters after injection; type: in vivo, mouse
Summary of the method: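 RyR2-R176Q/+ mice aged 2–3 months were anesthetised with 1.5% isoflurane in 95% O2. Six-lead surface ECG and intracardiac electrograms were recorded simultaneously, at baseline and with or without intraperitoneal test compound.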

[6] = IC50, single-channel, purified RyR2 without CaM, 25µM cis-Ca2+
[7] = −Log([IC50], M), single-channel, purified RyR2 without CaM, 25µM cis-Ca2+

Row | SMILES | inhibition of channel activity (purified RyR2; purified RyR2, all concentrations tested (10nM-100µM)) | effect on equilibrium 3H-ryanodine binding ([1]; equilibrium binding, sheep cardiac SR) | reduction of CaSF compared to vehicle ([2]; 500nM) | IC50 ([2]; CaSF inhibition, 2hrs exposure) [µM] | effect on CaSF (WT myocytes) | Ca2+ transient amplitude [3] [F/Fo] | Ca2+ transient amplitude (R176Q myocytes) [F/Fo] | incidence of inducible VT (R176Q mice [4]) | effect on ECG parameters (RR, HR, PR, QRS, QTc) (R176Q mice [5]) | IC50 (purified RyR2; IC50, single-channel, purified RyR2 + 100nM CaM) [µM] | IC50 (purified RyR2; IC50, single-channel, purified RyR2 + 1μM CaM) [µM] | IC50 (purified RyR2; [6]) [µM] | reduction in potency (IC50 higher) vs CaM-free purified RyR2 (purified RyR2; cardiac SR or purified RyR2 supplemented with 100nM or 1µM CaM) [fold] | channel activity at concentrations above 100nM (purified RyR2; purified RyR2 without CaM) | IC50 (purified RyR2; −Log([IC50], M), single-channel, purified RyR2 + 100nM CaM) [µM] | IC50 (purified RyR2; −Log([IC50], M), single-channel, purified RyR2 + 1μM CaM) [µM] | IC50 (purified RyR2; [7]) [µM] | concentration required for inhibition of equilibrium 3H-ryanodine binding ([1]; equilibrium binding over 3 hours) [µM] | shift of the Ca2+-dependence of 3H-ryanodine binding ([1]; therapeutic concentrations)
1 | CCN(CC)CCO [Compound 3, 2-(diethylamino)-ethanol, reference compound] | did not inhibit | no effect | – | – | – | – | – | – | – | – | – | – | – | – | – | – | – | – | –
2 | CCCCNc1ccc(C(=O)OCCN(CC)CC)c(OC)c1 [EL20, 2-(diethylamino)ethyl 4-(butylamino)-2-methoxybenzoate] | – | – | ~ 70% | 0.0354 | did not significantly alter | 2.7 ± 0.2 | 2.8 ± 0.3 | 1 of 7 and significantly reduced | did not alter any ECG parameters; also recorded: not affected | 1.86 | 3.56 | 0.00821 | 200 to 1000 | completely inhibited | 1.86 | 3.55 | 0.00813 | > 10 | did not shift
3 | CCCCNc1ccc(C(=O)O)c(OC)c1 [Compound 2, 4-(butylamino)-2-methoxybenzoic acid] | – | – | – | – | – | – | – | – | – | – | – | 0.00945 | – | completely inhibited | – | – | 0.00955 | – | –
